Measured values reported in ChEMBL document CHEMBL4002578, “α-Glucosidase Inhibitors from the Marine-Derived Fungus Aspergillus flavipes HN4-13” (J Nat Prod, 2016).
Counter-ions that a name gives are not always drawn.

Tests used:
[1] = Cytotoxicity against human Caco2 cells measured after 72 hrs by MTT assay; type: cell-based; details: Caco-2 cells
Procedure, shortened: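 Caco-2 viability was measured by MTT, and the median cytotoxic concentration (CC50) was derived.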

A549 = assay: Cytotoxicity against human A549 cells assessed as growth inhibition at 10 uM measured after 72 hrs by CCK-8 assay relative to control; type: functional; details: A549, 72 h, read-out: GI
[2] = Competitive inhibition of human alpha-glucosidase expressed in Saccharomyces cerevisiae using varying levels of p-nitophenyl-alpha-glucopyranoside as substrate pretreated with substrate for 15 mins followed by enzyme addition measured after 15 mins by Lineweaver-burk plot analysis
[3] = Non-competitive inhibition of human alpha-glucosidase expressed in Saccharomyces cerevisiae using varying levels of p-nitophenyl-alpha-glucopyranoside as substrate pretreated with substrate for 15 mins followed by enzyme addition measured after 15 mins by Lineweaver-burk plot analysis
[4] = Selectivity index, ratio of CC50 for human Caco2 cells to IC50 for human alpha-glucosidase expressed in Saccharomyces cerevisiae
Procedure, shortened: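 SI was calculated as Caco-2 CC50 (MTT) divided by the α-glucosidase IC50 from the pNPG assay.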

[5] = Inhibition of human alpha-glucosidase expressed in Saccharomyces cerevisiae using p-nitophenyl-alpha-glucopyranoside as substrate pretreated with substrate for 15 mins followed by enzyme addition measured after 15 mins
Procedure, shortened: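 Enzyme from a recombinant gene expressed in Saccharomyces cerevisiae, diluted to 0.2 U/mL in 0.01 M PBS. Compound, at three concentrations in sodium phosphate buffer pH 6.8, was mixed with 2.5 mM pNPG stock and held 15 min at 37 °C. Enzyme was then added for a further 15 min at 37 °C, and absorbance was read at 405 nm. The no-enzyme blank was subtracted, and IC50 was taken as the concentration giving 50% inhibition.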

Jurkat = assay: Cytotoxicity against human Jurkat cells assessed as growth inhibition at 10 uM measured after 72 hrs by CCK-8 assay relative to control; type: functional; details: read-out: GI
K562 = assay: Cytotoxicity against human K562 cells assessed as growth inhibition at 10 uM measured after 72 hrs by CCK-8 assay relative to control; type: functional; details: K562, 72 h, read-out: GI
MCF7 = assay: Cytotoxicity against human MCF7 cells assessed as growth inhibition at 10 uM measured after 72 hrs by CCK-8 assay relative to control; type: functional; details: MCF7, 72 h, read-out: GI
HepG2 = assay: Cytotoxicity against human HepG2 cells assessed as growth inhibition at 10 uM measured after 72 hrs by CCK-8 assay relative to control; type: functional; details: HepG2, 72 h, read-out: GI

Ki [2] [µM]	Ki [3] [µM]	IC50 [5] [µM]	Compound	CC50 at 72 h [1] [µM]	inhibition of growth at 10 µM (A549) [%]	Ratio CC50/IC50 [4]	inhibition of growth at 10 µM (Jurkat) [%]	inhibition of growth at 10 µM (K562) [%]	inhibition of growth at 10 µM (MCF7) [%]	inhibition of growth at 10 µM (HepG2) [%]
9.2	4.7	95	CC1(C)CCc2cc(CC3=C(c4ccc(O)cc4)[C@@](O)(C(=O)O)OC3=O)ccc2O1	> 800	< 34	>8.5	< 34	< 34	< 34	< 34
	0.43	34	CC1(C)CCc2cc(CC3OC(=O)C(O)=C3c3ccc(O)cc3)ccc2O1 (configuration not stated)	> 800	< 34	>24	< 34	< 34	< 34	< 34
2.5	7.2	33	Cc1c(O)c(O)c(O)c(C=O)c1-c1cc2c(C=O)c(C)c(O)c(O)c2o1	> 800	< 34	>24	< 34	< 34	< 34	< 34
2.5	19	44	CCOC(=O)[C@@]1(O)OC(=O)C(Cc2ccc3c(c2)CCC(C)(C)O3)=C1c1ccc(O)cc1	519	< 34	12	< 34	< 34	< 34	< 34
3.4	14	57	COC(=O)[C@@]1(O)OC(=O)C(Cc2ccc3c(c2)CCC(C)(C)O3)=C1c1ccc(O)cc1	278	< 34	4.8	< 34	< 34	< 34	< 34
	2.1	37	COC(=O)[C@]1(Cc2ccc3c(c2)CCC(C)(C)O3)OC(=O)C(O)=C1c1ccc(O)cc1	> 800	< 34	>22	< 34	< 34	< 34	< 34
			COC(=O)c1cc(O)cc(OC)c1Oc1cc(C)cc(O)c1C(=O)O [ASTERRIC ACID]		< 34		< 34	< 34	< 34	< 34
		79	OC[C@H]1NC[C@H](O)[C@@H](O)[C@@H]1O [DUVOGLUSTAT]							
		120 to 1300	COc1cc(/C=C2\OC(=O)C(c3ccc(O)cc3)=C2O)ccc1O		< 34		< 34	< 34	< 34	< 34
	2.8	90	COC(=O)c1cc(O)cc(OC)c1Oc1c(Cl)c(C)c(Cl)c(O)c1C(=O)OC [METYL DICHLOROASTERRATE]	> 800	< 34	>8.9	< 34	< 34	< 34	< 34
		120 to 1300	COC(=O)c1cc(O)cc(OC)c1C(=O)c1c(O)cc(C)c(Cl)c1O		< 34		< 34	< 34	< 34	< 34
6.3	5.5	55	COC(=O)c1cc(O)cc(OC)c1Oc1c(Cl)c(C)c(Cl)c(O)c1C(=O)O [GEODIN HYDRATE]	> 800	< 34	>15	< 34	< 34	< 34	< 34
		120 to 1300	COC(=O)c1cc(O)cc(OC)c1Oc1cc(C)c(Cl)c(O)c1C(=O)O		< 34		< 34	< 34	< 34	< 34
		101	C[C@H]1O[C@H](O[C@H]2[C@H](O)[C@@H](O)[C@@H](O[C@H]3[C@H](O)[C@@H](O)C(O)O[C@@H]3CO)O[C@@H]2CO)[C@H](O)[C@@H](O)[C@@H]1N[C@H]1C=C(CO)[C@@H](O)[C@H](O)[C@H]1O (some centres not stated) [ACARBOSE]							
			COc1cccc2c1C(=O)c1c(O)c3c(c(O)c1C2=O)C[C@@](O)(C(=O)CO)C[C@@H]3O[C@H]1C[C@H](N)[C@H](O)[C@H](C)O1 [DOXORUBICIN HYDROCHLORIDE]		< 34		< 34	< 34	< 34	< 34
1.4	0.6	9.9	COc1cc(O)cc(C(=O)O)c1Oc1cc(C)cc(O)c1C(=O)O	> 800	< 34	>81	< 34	< 34	< 34	< 34
		120 to 1300	COC(=O)c1cc(O)cc(OC)c1C(=O)c1c(O)c(Cl)c(C)c(Cl)c1O [DIHYDROGEODIN]		< 34		< 34	< 34	< 34	< 34

Compound	Ki [2] [µM]	Ki [3] [µM]	IC50 [5] [µM]	CC50 at 72 h [1] [µM]	inhibition of growth at 10 µM (A549) [%]	Ratio CC50/IC50 [4]	inhibition of growth at 10 µM (Jurkat) [%]	inhibition of growth at 10 µM (K562) [%]	inhibition of growth at 10 µM (MCF7) [%]	inhibition of growth at 10 µM (HepG2) [%]
Cc1cc(O)c2c(c1)C(=O)c1cc(O)cc(O)c1C2=O [EMODIN]		0.79	19	> 800	< 34	>43	< 34	< 34	< 34	< 34
